The first experiment concerns the target T1, Fatty-acid amide hydrolase 1 (Rattus norvegicus) (UniProt P97612).
T1 sequence (whole entry): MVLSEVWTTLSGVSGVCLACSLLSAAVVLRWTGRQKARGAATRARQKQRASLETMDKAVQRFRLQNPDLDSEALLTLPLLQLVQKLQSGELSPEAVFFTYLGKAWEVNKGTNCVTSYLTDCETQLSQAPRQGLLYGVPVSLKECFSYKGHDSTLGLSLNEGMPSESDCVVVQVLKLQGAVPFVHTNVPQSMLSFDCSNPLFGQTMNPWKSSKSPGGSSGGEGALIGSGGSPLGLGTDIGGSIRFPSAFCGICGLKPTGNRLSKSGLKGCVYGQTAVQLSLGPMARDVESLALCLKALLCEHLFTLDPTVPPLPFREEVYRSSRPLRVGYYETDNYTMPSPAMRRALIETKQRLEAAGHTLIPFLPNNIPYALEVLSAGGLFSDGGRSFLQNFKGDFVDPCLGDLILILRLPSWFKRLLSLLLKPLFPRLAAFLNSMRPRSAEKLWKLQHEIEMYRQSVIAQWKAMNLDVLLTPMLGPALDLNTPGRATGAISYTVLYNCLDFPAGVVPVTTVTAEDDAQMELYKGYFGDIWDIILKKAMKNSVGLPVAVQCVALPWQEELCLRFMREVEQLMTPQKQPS
The experiment is described as follows: Tested for hydrolysis by rat brain microsomal anandamide amidohydrolase (AAH). In short, it runs like this:
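Substrate at 100 μM (final) with 150 μg rat brain microsomal protein in 50 mM Tris·HCl, 1 mM EDTA, 0.1% BSA, pH 7.4, 37 °C, 15 min with shaking. Stopped with acetonitrile. Products quantified by RP-HPLC: arachidonic acid at 204 nm, or ethanolamine-type amine by OPA precolumn derivatization at 230 nm. Substrate-free blank subtracted. Four experiments in duplicate.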
In turn, `CCCCC/C=C\C/C=C\C/C=C\C/C=C\CCCC(=O)OCC(O)CO` (stereo not drawn) displayed a Rate of hydrolysis (nM min-1 mg-1) of 3.43 and a Relative rate of hydrolysis of 264%.
The molecule `CCCCCCCC/C=C\CCCCCCCC(=O)NCCO` returned a Rate of hydrolysis (nM min-1 mg-1) of 0.79 and a Relative rate of hydrolysis of 61.1%.
The molecule `CCCCC/C=C\C/C=C\C/C=C\C/C=C\CCCC(=O)N(C)CCO` yielded a Rate of hydrolysis (nM min-1 mg-1) of 0 and a Relative rate of hydrolysis of 0%.
Consider `CCCCC/C=C\C/C=C\C/C=C\C/C=C\CCCC(=O)NC[C@H](C)O`, for which the Rate of hydrolysis (nM min-1 mg-1) was 0.273 and the Relative rate of hydrolysis amounted to 21%.
`CCCCC/C=C\C/C=C\C/C=C\C/C=C\CCCC(=O)N[C@@H](C)CO` displayed a Rate of hydrolysis (nM min-1 mg-1) of 0.299.
Consider `CCCCC/C=C\C/C=C\C/C=C\C/C=C\CCCC(=O)NCCO`, for which the Rate of hydrolysis (nM min-1 mg-1) was determined as 1.3.
Consider `CCCCC/C=C\C/C=C\C/C=C\C/C=C\CCCC(=O)OC(CO)CO`, for which the Rate of hydrolysis (nM min-1 mg-1) stood at 3.27 and the Relative rate of hydrolysis worked out at 251%.
On the same counts, the results for `CCCCC/C=C\C/C=C\C/C=C\C/C=C\CCCC(=O)NC(C)(C)CO` are 0.056 and 4.3%.
For `CCCCC/C=C\C/C=C\C/C=C\C/C=C\CCCC(=O)Nc1cccc(O)c1`, in that order: 1.98 and 152%.
Molecule `CCCCC/C=C\C/C=C\C/C=C\C/C=C\CCCC(=O)NCCF` returned a Rate of hydrolysis (nM min-1 mg-1) of 1.65 and a Relative rate of hydrolysis of 127%.
In turn, `CCCCC/C=C\C/C=C\C/C=C\C/C=C\CCCC(=O)Nc1ccccc1O` displayed a Rate of hydrolysis (nM min-1 mg-1) of 2.51 and a Relative rate of hydrolysis of 193%.
Regarding `CCCCC/C=C\C/C=C\C/C=C\C/C=C\CCCC(=O)NC[C@@H](C)O`, the Rate of hydrolysis (nM min-1 mg-1) was 1.58 and the Relative rate of hydrolysis is 121%.
On the same counts, the results for `CCCCC/C=C\C/C=C\CCCCCCCC(=O)N[C@@H](C)CO` are 0.27 and 20.5%.
As for `CCCCC/C=C\C/C=C\C/C=C\C/C=C\CCCC(=O)N[C@H](C)CO`, the Rate of hydrolysis (nM min-1 mg-1) worked out at 0.03.
In turn, `CCCCC/C=C\C/C=C\C/C=C\C/C=C\CCCC(=O)N[C@H](C)CC` came in with a Rate of hydrolysis (nM min-1 mg-1) of 0 and a Relative rate of hydrolysis of 0%.
On to `CCCCC/C=C\C/C=C\C/C=C\C/C=C\CCCC(=O)N(CCO)CCO`, for which the Rate of hydrolysis (nM min-1 mg-1) was 0.
Molecule `CCCCCCCC/C=C\CCCCCCCC(=O)N[C@@H](C)CO` registered a Rate of hydrolysis (nM min-1 mg-1) of 0.47 and a Relative rate of hydrolysis of 3.6%.
As to `CCCCC/C=C\C/C=C\C/C=C\C/C=C\CCCC(=O)NC1CCC(O)CC1` (stereo not drawn), the Rate of hydrolysis (nM min-1 mg-1) came to 0.299 and the Relative rate of hydrolysis stood at 2%.
For `CCCCC/C=C\C/C=C\C/C=C\C/C=C\CCCC(=O)NCC(C)C`, in that order: 0.025 and 2%.
`CCCCC/C=C\C/C=C\C/C=C\C/C=C\CCCC(=O)Nc1ccc(CO)cc1` had a Rate of hydrolysis (nM min-1 mg-1) of 0 and a Relative rate of hydrolysis of 0%.
Turning to `CCCCC/C=C\C/C=C\C/C=C\C/C=C\CCCC(N)=O`, the Rate of hydrolysis (nM min-1 mg-1) was found to be 2.85 and the Relative rate of hydrolysis was 219%.
For `CCCCC/C=C\C/C=C\C/C=C\C/C=C\CCCC(=O)N[C@@H](C)CC`, in that order: 0.082 and 6.3%.
In turn, `CCCCC/C=C\C/C=C\CCCCCCCC(=O)NCCO` had a Rate of hydrolysis (nM min-1 mg-1) of 0.98.
Molecule `CCCCCCCCCCCCCCCCCC(=O)NCCO` came in with a Rate of hydrolysis (nM min-1 mg-1) of 0.2 and a Relative rate of hydrolysis of 15%.
`CCCCC/C=C\C/C=C\C/C=C\C/C=C\CCCC(=O)NC(C)(C)C` came in with a Rate of hydrolysis (nM min-1 mg-1) of 0.022 and a Relative rate of hydrolysis of 1.8%.
The molecule `CCCCC/C=C\C/C=C\C/C=C\C/C=C\CCC(C)(C)C(=O)NCCO` yielded a Rate of hydrolysis (nM min-1 mg-1) of 0.0094 and a Relative rate of hydrolysis of 0.7%.
Take `CCCCC/C=C\C/C=C\C/C=C\C/C=C\CCCC(=O)Nc1ccc(O)cc1`: the Rate of hydrolysis (nM min-1 mg-1) is 0.208 and the Relative rate of hydrolysis was found to be 16%.

Test system in another experiment: not listed separately
The experiment is described as follows: Ratio of Vmax value and Km value of the compound. A digest of the protocol: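 Sprague–Dawley rat brain microsomes (105000g pellet) at 0.3 mg/mL protein, 37 °C, pH 7.4, BSA as carrier. Varied substrate concentrations, sampled at least four times within the linear initial range. Arachidonic acid formed measured by RP-HPLC (UV 204 nm, calibration curve). Initial velocity vs substrate concentration fitted to Michaelis–Menten.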
For the molecule `CCCCC/C=C\C/C=C\C/C=C\C/C=C\CCCC(=O)N[C@@H](C)CO`, the Vmax / Km (ml min-1 kg-1) came to 0.049.
Consider `CCCCC/C=C\C/C=C\C/C=C\C/C=C\CCCC(=O)Nc1ccccc1O`, for which the Vmax / Km (ml min-1 kg-1) was found to be 0.43.
Turning to `CCCCC/C=C\C/C=C\C/C=C\C/C=C\CCCC(=O)N[C@H](C)CO`, the Vmax / Km (ml min-1 kg-1) was 0.011.
With `CCCCC/C=C\C/C=C\C/C=C\C/C=C\CCCC(N)=O`, the Vmax / Km (ml min-1 mg-1) was found to be 1.24.

The values are drawn from ChEMBL document CHEMBL1132600.
